Source: PubChem (Sanford-Burnham Center for Chemical Genomics)
Shown are actives, neighbours in structure and some others; about 1.5% of the full set was active somewhere.
APJ antag = antagonists of human apelin receptor APJ, primary screen, CHO-K1 cells, beta-arrestin complementation, luminescence; P35414; inhibition, % at 20 µM; actives 0.32% (n = 330,000);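 active = inhibition above about 40% at 20 µM, limit read from the data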;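 also: cells challenged with 10 nM apelin-13 agonist together with compound; plate controls were apelin-13 plus DMSO wells for no effect and DMSO wells lacking apelin-13 for full effect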
APJ agonist = agonists of human apelin receptor APJ, primary screen, CHO-K1 cells, PathHunter beta-arrestin, luminescence. P35414. activation, % at 20 µM. AID 2520, 2010. actives 0.11% (n = 330,000). 0% DMSO wells, 100% apelin;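 active = activation more than six SD over the plate average, tested at 20 µM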;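 also: 0% = DMSO alone and 100% = apelin-13 at 10 nM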
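Assay system: engineered CHO-K1 APJ arrestin reporter cells; Amount: 1000 CHO-K1 reporter cells seeded per well; Dosing: one dose, 20 µM compound, 1% DMSO; Times: compound stimulation 90 min at 25 °C, detection 60 min; Measured by: luminescent beta-gal fragment complementation, chemiluminescent substrate; Read-out: APJ–arrestin association signal; Controls: DMSO vs Apelin-13 10 nM.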
CCR6 antagonist = CCR6 receptor antagonists, primary screen, cell-based, CHO-K1, luminescence, beta-arrestin, uHTS | CHO-K1 CCR6 PathHunter beta-arrestin, CCL20-stimulated | inhibition, % at 20 µM | actives 0.49% (n = 340,000) | C-C chemokine receptor type 6 (Homo sapiens), P51684;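 active = compounds whose inhibition of the agonist-driven luminescence signal at 20 µM reaches about 50%, limit read from the data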;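 also: cells stimulated with CCL20 at 14 nM final; plate controls were DMSO with CCL20 for no effect and DMSO without agonist for full effect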
Target sequence (P51684 whole entry, looked up): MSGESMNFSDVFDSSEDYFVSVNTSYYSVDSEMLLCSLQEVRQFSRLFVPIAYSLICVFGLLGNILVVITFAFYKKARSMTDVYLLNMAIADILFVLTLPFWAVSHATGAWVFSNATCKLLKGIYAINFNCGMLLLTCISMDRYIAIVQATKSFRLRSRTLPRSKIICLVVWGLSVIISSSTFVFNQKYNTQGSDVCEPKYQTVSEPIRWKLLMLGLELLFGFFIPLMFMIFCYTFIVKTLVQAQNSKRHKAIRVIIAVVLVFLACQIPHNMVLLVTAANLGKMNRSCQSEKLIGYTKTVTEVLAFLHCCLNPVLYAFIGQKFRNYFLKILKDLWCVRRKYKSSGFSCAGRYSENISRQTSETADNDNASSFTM
CXCR6 block = CXCR6 receptor inhibitors, primary screen, cell-based, beta-arrestin, luminescence, CHO-K1 PathHunter, 1536-well; C-X-C chemokine receptor type 6 (Homo sapiens), O00574; actives 0.36% (n = 360,000); inhibition, % at 20 µM; in the data active = inhibition above about 34%, passing the limit was not always enough;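 also: antagonist mode with CXCL16 agonist at 10 nM final; 0% = 10 nM CXCL16 with DMSO and 100% = unstimulated wells without agonist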
EBI2 block = EBI2 receptor antagonists, beta-arrestin recruitment, primary screen, cell-based, luminescence, 7a,25-OHC stimulation, uHTS; 7a,25-OHC stimulated; inhibition, % at 5 µM; actives 0.81% (n = 360,000); AID 651636, 2012; in the data active = inhibition above about 38%;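 also: enzyme fragment complementation signal reports receptor beta-arrestin coupling in cells; 0% = agonist plus DMSO wells and 100% = wells without agonist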
* = called active by the depositor; . = no result given.

SMILES	APJ antag	APJ agonist	CCR6 antagonist	CXCR6 block	EBI2 block
S=C1NC2CCCCC2N1 (stereo not drawn)	-1	0	-31	0	-2
CCc1ccc2[nH]c(=O)c(CN(Cc3nnnn3C3CCCC3)C3CCCCC3)cc2c1	-8	-5	-10	2	-5
O=C(NCc1ccc(F)cc1)C1CCN(S(=O)(=O)c2cccnc2)CC1	4	1	13	-7	11
COc1ccc(C(=O)c2sc3nc(C)cc(-c4cccs4)c3c2N)cc1OC	.	.	12	-5	55*
COc1cc(NC(=O)c2ccc(Cl)cc2)c(OC)cc1NC(=O)CN1CCCCC1	-12	2	9	-3	16
COc1ccccc1Nc1ccc(C(=O)NC2CCCCC2)cn1	-4	-6	15	-2	10
CCn1c(O)c(N=Nc2ccc3ccccc3n2)c2ccccc21	13	-2	13	4	29
COc1ccc(-c2csc(C(C)(O)c3ccccc3)n2)cn1 (stereo not drawn)	.	.	.	-4	6
CCC(/C=C1\Sc2ccc(OC)cc2N1CC)=C\c1sc2ccc(OC)cc2[n+]1CCCS(=O)(=O)[O-]	18	-3	77*	11	-10
O=C(NNC(=S)NC(=O)C12CC3CC(CC(C3)C1)C2)c1ccncc1	28	-9	51*	31	6
CCOC(=O)c1c(NC(=O)c2cccc(N3C(=O)CCC3=O)c2)sc(C)c1C	-10	1	1	6	-11
CN(C)CC1CCC/C(=C\c2ccc(OC(=O)c3ccc(Cl)cc3)cc2)C1=O (stereo not drawn)	.	.	59*	12	10
COc1ccc(NS(=O)(=O)c2ccc(NS(=O)(=O)c3cccs3)cc2)c(OC)c1	-4	-3	-2	5	-1
Cc1cc(-c2ccc(N=Nc3c(S(=O)(=O)O)cc4cc(S(=O)(=O)O)cc(N)c4c3O)c(C)c2)ccc1N=Nc1c(S(=O)(=O)O)cc2cc(S(=O)(=O)O)cc(N)c2c1O	78*	-17	.	.	.
C=C(C)C1Cc2c(C)nn(-c3ccccc3)c2C1 (stereo not drawn)	13	-3	25	-6	-10
Cc1cc(C)c(S(=O)(=O)Nc2ccc3c4c(cccc24)CC3)c(C)c1	13	-1	17	11	46*
CN(CC1CCN(CCc2cccc(C(F)(F)F)c2)CC1)C(=O)c1ccc(F)cc1F	10	-1	9	4	6
OC[C@@H]1CN(Cc2cccc(C(F)(F)F)c2)C[C@H](n2cnc3c(NCc4ccc(F)cc4)ncnc32)O1	.	.	.	-8	9
Cc1ccc(N2C(=O)C3CC(c4ccccc4)=C4C5C=CC(C6C(=O)N(c7ccc(C)cc7C)C(=O)C56)C4C3C2=O)c(C)c1 (stereo not drawn)	6	-2	3	4	-8
CCc1ccc(NC(=O)c2ccc3c(c2)C(=O)N(Cc2ccco2)C3=O)cc1	7	-3	4	7	84*
CC1C(c2ccccc2)N(C)C(c2ccccc2)C(C)C1(O)C#Cc1ccccc1 (stereo not drawn)	5	-3	50*	6	22
CCCCN1C(=O)N(C)C2NC(=O)NC21 (stereo not drawn)	-1	1	-9	9	1
COc1ccccc1C(=O)NNC(=S)NC(=O)c1cc(OC)c(OC)c(OC)c1	26	-5	58*	32	4
O=C1CC(=O)OC(c2ccc([N+](=O)[O-])cc2)O1	.	.	.	50*	13
COc1ccccc1N=Nc1ccc(O)c2ncccc12	4	-2	54*	33	2
CCOC(=O)C1(Cc2ccc(Cl)cc2)CCN(C(=O)CCc2cnccn2)CC1	-26	-4	62*	-4	-4
CC(=O)N1c2ccc(S(=O)(=O)N3CCCC3)cc2CC1C(=O)Nc1cc(C)cc(C)c1 (stereo not drawn)	13	-2	16	18	7
O=C1c2cccc3cccc(c23)C(=O)N1CC1CCN(CC(O)COc2ccc3ccccc3c2)CC1 (stereo not drawn)	-11	-5	10	6	57*
O=[N+]([O-])c1cc(Cl)cc(/C=N/NC(=S)Nc2ccc(S(=O)(=O)N3CCOCC3)cc2)c1O	33	-7	60*	35	10
N#Cc1ccc(-c2cccnc2)nc1SCC(=O)c1ccccc1	-21	0	10	7	40*
